Substrate in series [1]: CCCOCC1CNc2nc(N)nc(O)c2N1
The series is described as follows: (§1) Tyrosine hydroxylase (isolated from bovine adrenal medulla) cofactor activity. In a few lines: (§2)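 Tyrosine hydroxylase was purified from bovine adrenal medulla by partial trypsin digestion, giving a model of the high-affinity form, then ammonium sulfate fractionation. Activity was measured as release of ³H₂O from L-(3,5-³H)tyrosine, with velocities expressed relative to tetrahydrobiopterin.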

Substrate in series [2]: CCCCCCCCOCC1CNc2nc(N)nc(O)c2N1
The series is described as §1. In a few lines:
as §2

Substrate in series [3]: COCCOCC1CNc2nc(N)nc(O)c2N1
Described as §1. In a few lines:
as §2

Substrate in series [4]: COCC1CNc2nc(N)nc(O)c2N1
The description is as §1. In outline:
as §2

Substrate in series [5]: CCOCC1CNc2nc(N)nc(O)c2N1
The series is described as §1. In a few lines:
as §2

Substrate in series [6]: CC(C)OCC1CNc2nc(N)nc(O)c2N1
Described as §1. In a few lines: as §2

Substrate in series [7]: CC(C)COCC1CNc2nc(N)nc(O)c2N1
The description is as §1. In outline:
as §2

Substrate in series [8]: CCCCCOCC1CNc2nc(N)nc(O)c2N1
Described as §1. In outline:
as §2

Substrate in series [9]: CC(C)(C)OCC1CNc2nc(N)nc(O)c2N1
The description is as §1. In a few lines: as §2

Substrate in series [10]: CC1CNc2nc(N)[nH]c(=O)c2N1
The series is described as §1. In a few lines: as §2

Substrate in series [11]: CC1(C)CNc2nc(N)nc(O)c2N1
The description is as §1. In outline: as §2

The target in series [12] is Tyrosine hydroxylase (Bos taurus). The series is described as follows: Tested in isolated enzyme assay for its cofactor activity against tyrosine hydroxylase (isolated from bovine adrenal medulla) expressed as Michaelis-Menten constant.
Substrate in series [13]: CCCOCC1CNc2nc(N)nc(O)c2N1
Briefly: (§3) Tested in isolated enzyme assay for its cofactor activity against tryptophan hydroxylase (isolated from rat brain stem) expressed as Michaelis-Menten constant. In outline:
(§4)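 The tryptophan hydroxylase source was a desalted 40000g supernatant of rat brain stem, with velocities expressed relative to tetrahydrobiopterin.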

Substrate in series [14]: CCCCCCCCOCC1CNc2nc(N)nc(O)c2N1
The description is as §3. In outline:
as §4

Substrate in series [15]: COCC1CNc2nc(N)nc(O)c2N1
The series is described as §3. In outline: as §4

Substrate in series [16]: CC(O)C(O)C1CNc2nc(N)nc(O)c2N1
The description is as §3. In a few lines:
as §4

Substrate in series [17]: CCOCC1CNc2nc(N)nc(O)c2N1
Described as §3. In a few lines: as §4

Substrate in series [18]: CC(C)OCC1CNc2nc(N)nc(O)c2N1
The series is described as §3. In a few lines: as §4

Substrate in series [19]: CCCCOCC1CNc2nc(N)nc(O)c2N1
Described as §3. In outline:
as §4

Compound in series [20]: CC1CNc2nc(N)[nH]c(=O)c2N1
The series is described as follows: Tested in isolated enzyme assay for its cofactor activity against tryptophan hydroxylase (isolated from rat brain stem) expressed as Michaelis-Menten constant (calculated in the presence of platinum catalyst).

Substrate in series [21]: CCCOCC1CNc2nc(N)nc(O)c2N1
Briefly: (§5) Tested in isolated enzyme assay for its cofactor activity against phenylalanine hydroxylase (isolated from rat liver) expressed as Michaelis-Menten constant. In a few lines:
(§6)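 Phenylalanine hydroxylase was isolated from rat liver and purified on phenyl-Sepharose. Tyrosine formed was quantified by liquid chromatography with fluorescence detection, and velocities were expressed relative to tetrahydrobiopterin.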

Substrate in series [22]: CCCCCCCCOCC1CNc2nc(N)nc(O)c2N1
Described as §5. In outline:
as §6

Substrate in series [23]: COCCOCC1CNc2nc(N)nc(O)c2N1
The description is as §5. In a few lines:
as §6

Substrate in series [24]: COCC1CNc2nc(N)nc(O)c2N1
Described as §5. In outline:
as §6

Substrate in series [25]: CC(O)C(O)C1CNc2nc(N)nc(O)c2N1
Described as §5. In a few lines:
as §6

Substrate in series [26]: CCOCC1CNc2nc(N)nc(O)c2N1
The description is as §5. In a few lines:
as §6

Substrate in series [27]: CC(C)OCC1CNc2nc(N)nc(O)c2N1
The description is as §5. In outline:
as §6

Substrate in series [28]: CC1CNc2nc(N)[nH]c(=O)c2N1
The description is as §5. In outline: as §6

Substrate in series [29]: CC1(C)CNc2nc(N)nc(O)c2N1
The description is as §5. In a few lines:
as §6

Substrate in series [30]: CCCCOCC1CNc2nc(N)nc(O)c2N1
The description is as §5. In a few lines: as §6

By Km is commonly meant the substrate concentration at which the rate is half of its maximum.

“And” between values parts separate entries of the source, which are not always exact repeats. Identical values can stand only once.

B1: Tyrosine 3-monooxygenase (Bos taurus), P17289 (protein)
chain: MPTPNAASPQAKGFRRAVSELDAKQAEAIMSPRFVGRRQSLIQDARKEREKAEAAASSSESAEAAAWLERDGEAVLTLLFALPPTRPPALTRAIKVFETFEAHLHHLETRPAQPLRAGSPPLECFVRCEVPGPVVPALLSALRRVAEDVRAAGESKVLWFPRKVSELDKCHHLVTKFDPDLDLDHPGFSDQAYRQRRKLIAEIAFQYKQGDPIPHVEYTAEETATWKEVYSTLRGLYPTHACREHLEAFELLERFCGYREDRIPQLEDVSRFLKERTGFQLRPAAGLLSARDFLASLAFRVFQCTQYIRHASSPMHSPEPECCHELLGHVPMLADRTFAQFSQDIGLASLGVSDEEIEKLSTLYWFTVEFGLCKQNGEVKAYGAGLLSSYGELLHSLSEEPEIRAFDPDAAAVQPYQDQTYQPVYFVSESFSDAKDKLRSYASRIQRPFSVKFDPYTLAIDVLDSPHAIRHALDGVQDEMQALAHALNAIS
As for B1, the Km in [1] is 28 µM and 22 µM; in [2] it was 44 µM; in series [3], 200 µM; in series [4], 84 µM; in [5], 52 µM and 23 µM; in series [6] it was 45 µM and 55 µM. The Km is 80 µM in series [7]; 65 µM in series [8]; 120 µM in series [9]; 133 µM and 51 µM in series [10]; 77 µM and 105 µM in [11]; 22 µM in series [12].

B2: Tryptophan 5-hydroxylase 1 (Rattus norvegicus), P09810 (protein)
chain: MIEDNKENKDHSSERGRVTLIFSLKNEVGGLIKALKIFQENHVNLLHIESRKSKRRNSEFEIFVDCDINREQLNDIFPLLKSHTTVLSVDSPDQLPEKEDVMETVPWFPKKISDLDFCANRVLLYGSELDADHPGFKDNVYRRRRKYFAELAMNYKHGDPIPKIEFTEEEIKTWGTIFRELNKLYPTHACREYLRNLPLLSKYCGYREDNVPQLEDVSNFLKERTGFSIRPVAGYLSPRDFLSGLAFRVFHCTQYVRHSSDPLYTPEPDTCHELLGHVPLLAEPSFAQFSQEIGLASLGASEETVQKLATCYFFTVEFGLCKQDGQLRVFGAGLLSSISELRHALSGHAKVKPFDPKVACKQECLITSFQDVYFVSESFEDAKEKMREFAKTVKRPFGVKYNPYTQSIQVLRDSKSITSAMNELRHDLDVVNDALARVSRWPSV
On to B2, for which the Km came to 92 µM in [13]; 11 µM in [14]; 33 µM in [15]; 49 µM in series [16]; 44 µM in [17]; 129 µM in series [18]. For the same protein, the figures for the Km in series [19] and in series [20] were 84 µM and 355 µM, respectively.

B3: Phenylalanine-4-hydroxylase (Rattus norvegicus), P04176 (protein)
chain: MAAVVLENGVLSRKLSDFGQETSYIEDNSNQNGAISLIFSLKEEVGALAKVLRLFEENDINLTHIESRPSRLNKDEYEFFTYLDKRTKPVLGSIIKSLRNDIGATVHELSRDKEKNTVPWFPRTIQELDRFANQILSYGAELDADHPGFKDPVYRARRKQFADIAYNYRHGQPIPRVEYTEEEKQTWGTVFRTLKALYKTHACYEHNHIFPLLEKYCGFREDNIPQLEDVSQFLQTCTGFRLRPVAGLLSSRDFLGGLAFRVFHCTQYIRHGSKPMYTPEPDICHELLGHVPLFSDRSFAQFSQEIGLASLGAPDEYIEKLATIYWFTVEFGLCKEGDSIKAYGAGLLSSFGELQYCLSDKPKLLPLELEKTACQEYSVTEFQPLYYVAESFSDAKEKVRTFAATIPRPFSVRYDPYTQRVEVLDNTQQLKILADSINSEVGILCNALQKIKS
Turning to B3, the Michaelis constant (Km) is 16 µM in series [21]; 1 µM in series [22]; 65 µM in series [23]; 17 µM in series [24]; 5.5 µM in series [25]; 21 µM in [26]. The Km stood at 9 µM in series [27], 21 µM in series [28], 29 µM in series [29] and 21 µM in [30].

The values above are taken from ChEMBL document CHEMBL1123591, “Synthetic analogues of tetrahydrobiopterin with cofactor activity for aromatic amino acid hydroxylases” (1987).
